This passage reports cytotoxicity results from ChEMBL document CHEMBL4513216, “Probing the Open Global Health Chemical Diversity Library for Multistage-Active Starting Points for Next-Generation Antimalarials” (ACS Infect Dis, 2020).

SMILES strings stand for the structures.

The nature of this data set: Toxicity liver stage against HepG2, at 10uM. In kind it is cell-based. Details: test concentration 10 uM, cell line HepG2-A16-CD81EGFP. As to conditions: human, HepG2-A16-CD81EGFP cells; read-out: INHIBITION
Summed up: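 Uninfected HepG2-A16-CD81EGFP cells, 3 × 10^3 per well, 1536-well, plated on prespotted compound at 10 μM final, parasite-free screening media added to match infected plates; puromycin 10 μM positive, DMSO 0.5% negative; run in parallel with 48 h PbLuc assay at 37 °C, 5% CO2; viability by CellTiter-Glo luminescence, normalized to controls.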
For the compound `Cn1cncc1-c1nnc([C@H]2CCN(CC(C)(C)C)C2)o1`, the cytotoxicity at 10 µM came out at 2.26%.

Regarding `Cc1ccc2c(c1)nc1n2[C@@H](CNC(=O)c2ccccn2)COC1`, the cytotoxicity at 10 µM was determined as 7.82%.

For the compound `Cc1c(OCC(=O)NCc2ccccc2)c(=O)ccn1C`, the cytotoxicity at 10 µM was -49.9%.

As to `O=C(CCc1nnc2ccccn2c1=O)NCc1ccc2c(c1)OCO2`, the cytotoxicity at 10 µM is -0.403%.

As for `Cc1ccc(S(=O)(=O)NCCOc2ccc3nnc(C)n3n2)s1`, the cytotoxicity at 10 µM was -6.26%.

For the compound `O=C(NCCN1CCC(c2cccs2)CC1)c1ccc(F)cc1Cl`, the cytotoxicity at 10 µM is -2.83%.

`Cc1ccc(CN2CCC3(CCN(S(=O)(=O)c4ccccc4)C3)C2)o1` (stereo unspecified): the cytotoxicity at 10 µM was -0.00736%.

As to `c1cc(-c2ccc3c(c2)CCC32CCNCC2)ccn1`, the cytotoxicity at 10 µM was 8.86%.

Take `CN(C)C(=O)Cn1c2c(ccc1=O)CC(NCc1cccnc1)CC2` (stereo unspecified): the cytotoxicity at 10 µM stood at 18%.

With `CCOC[C@@H]1CC[C@H]2[C@H](CCN2S(=O)(=O)Cc2ccccc2)O1`, the cytotoxicity at 10 µM was 2.84%.

With `CN(C)S(=O)(=O)N1CC[C@]2(C[C@@H](OCC3CC3)CO2)C1`, the cytotoxicity at 10 µM was determined as 8.88%.

As to `CCC(C)n1c(SCC(=O)N2CCOCC2)nc2cc(C)[nH]c2c1=O` (stereo unspecified), the cytotoxicity at 10 µM came out at 7.94%.

`O=C(O)c1ccc2c(CN3CCOCC3)c[nH]c2c1`: the cytotoxicity at 10 µM amounted to 4.91%.

For `Cc1cc(C)n(CCCNc2ncnc3c2NC(=O)CN3)n1`, the cytotoxicity at 10 µM came out at 8.71%.

On to `Cc1csc2c(C3CCCN(C(=O)CCn4ccnc4)C3)nc(C)n12` (stereo unspecified), for which the cytotoxicity at 10 µM came out at 16.9%.

On to `Cn1cc(CN2CCCCC2c2ccc(-c3cccc(Cl)c3)nc2)cn1` (stereo unspecified), for which the cytotoxicity at 10 µM is -8.51%.

Regarding `CC1(C(=O)N2CCOCC2)CN(C2CCCCC2)CCO1` (stereo unspecified), the cytotoxicity at 10 µM is -22.3%.

`Cc1cnn(CC2CCN(CC(O)c3ccccc3Cl)CC2)c1` (stereo unspecified): the cytotoxicity at 10 µM is 4.51%.

In the case of `CCN(CC)c1ncc(Cl)c(C(=O)NC2CC2)n1`, the cytotoxicity at 10 µM is -33.5%.

For the compound `COc1ccc2nc(C3CC3)cc(C(=O)NCc3noc(C)n3)c2c1`, the cytotoxicity at 10 µM is 11.8%.

For `Cn1ccc(NC(=O)Cc2ccccc2F)n1`, the cytotoxicity at 10 µM amounted to 19.1%.

`Cc1nnc(C(C)Nc2cccc(COCC(F)(F)C(F)F)c2)o1` (stereo unspecified): the cytotoxicity at 10 µM was -1.2%.

Regarding `CC(=O)c1cccc(OCCCC(=O)N(C)CCC(F)(F)F)c1`, the cytotoxicity at 10 µM came to 4.33%.

On to `OC(CN(Cc1ccccc1)Cc1cccnc1)c1cccs1` (stereo unspecified), for which the cytotoxicity at 10 µM is 4.01%.

`Cc1nc(C)n(CC2CCCN(CC(=O)Nc3cccnc3)C2)n1` (stereo unspecified): the cytotoxicity at 10 µM is -4.84%.

As to `Cc1cc(C)cc(C(=O)NCc2ncnn2C)c1`, the cytotoxicity at 10 µM was found to be 4.64%.

With `CCS(=O)(=O)CC(=O)NCC1(c2c(F)cccc2F)CCCC1`, the cytotoxicity at 10 µM is -3.32%.

With `Cc1cc(=O)n(C)cc1NC(=O)Cc1cc(F)ccc1F`, the cytotoxicity at 10 µM was -11.4%.

Turning to `CCN(Cc1ccccc1)C1CCN(c2cc(C)nn2C)C1=O` (stereo unspecified), the cytotoxicity at 10 µM was -3.03%.

With `Cc1c(I)cccc1C(=O)NCc1ncc[nH]1`, the cytotoxicity at 10 µM was determined as 17.3%.

With `CCc1nc(Cn2c(=O)n(CC)c3ccccc32)no1`, the cytotoxicity at 10 µM was -43.9%.

As for `CN(CC(=O)NCC1CCCO1)Cc1nc2c(s1)CCCC2` (stereo unspecified), the cytotoxicity at 10 µM was 21.6%.

For the compound `OC(COCc1cccs1)CSc1nnc2ccccn12` (stereo unspecified), the cytotoxicity at 10 µM was determined as 1.66%.

As to `Cc1nnc(N2CCN(C(=O)NC3CC3)CC2)c(C(N)=O)c1C`, the cytotoxicity at 10 µM came out at 4.34%.

With `CCCN1CCCN(S(=O)(=O)c2cnc3onc(C)c3c2)CC1`, the cytotoxicity at 10 µM worked out at 1.71%.

With `CC(Cn1ccnc1)NC(=O)N(C)Cc1ccsc1` (stereo unspecified), the cytotoxicity at 10 µM amounted to 2.69%.

In the case of `CCC(C)(COc1ncccc1Cl)NCC(=O)NCC(C)C` (stereo unspecified), the cytotoxicity at 10 µM is -2.86%.

Regarding `Cc1noc(CN2CCC(Cc3ccc(F)cc3)CC2)n1`, the cytotoxicity at 10 µM was 11.3%.

Consider `Cc1ccc(C(CNC(=O)Cc2nc3ncccn3n2)N(C)C)cc1` (stereo unspecified), for which the cytotoxicity at 10 µM is -1.64%.

On to `CNc1nc(CNC(=O)Nc2ccc(OC(C)C)cc2C)cs1`, for which the cytotoxicity at 10 µM is 26.4%.

Consider `Cc1nc(CN2CCC3(C2)CN(Cc2ccco2)C3)cs1`, for which the cytotoxicity at 10 µM was -106%.

`Cc1occc1C(=O)N1CCCC2(CCN(c3ccsc3)C2=O)C1` (stereo unspecified): the cytotoxicity at 10 µM is -70.7%.

For `CCOCC1CN(C(=O)c2cscn2)Cc2cnn(CC3CC3)c21` (stereo unspecified), the cytotoxicity at 10 µM is -69.4%.

On to `Cc1cnc(C(=O)N2CCC3(CC2)CN(c2ccccn2)CCO3)cn1`, for which the cytotoxicity at 10 µM was -80.2%.

Take `COCC(=O)NCC[C@H]1CC(C)(C)Oc2ccccc21`: the cytotoxicity at 10 µM was 3.3%.

Regarding `COc1cccc(-c2ncc3c(n2)N(C)CCN(CCN(C)C)C3=O)c1`, the cytotoxicity at 10 µM was -12.2%.

Turning to `Cc1cnc(C)c(N2CCCC(CC3CC3)(C(=O)O)C2)n1` (stereo unspecified), the cytotoxicity at 10 µM is -6.09%.

Consider `CC(C)N1CCCn2nc(C(=O)NCCc3ccccn3)cc2C1`, for which the cytotoxicity at 10 µM is -1.95%.

Regarding `CC(C)=CCN1CCC2(CC1)c1ccccc1[C@@H](N1CCSCC1)[C@@H]2O`, the cytotoxicity at 10 µM was 7.25%.

For `Cc1ccc(N2C[C@@H]3CN(C(=O)NC4CCCC4)C[C@]3(C(=O)O)C2)nn1`, the cytotoxicity at 10 µM was 19.5%.

`CC1(C)CCN(Cc2ccccc2-c2nc(C(C)(C)C)cc(=O)[nH]2)C1`: the cytotoxicity at 10 µM was -39.9%.

Turning to `CCc1cnc(C)nc1N1CCS(=O)(=O)CC1`, the cytotoxicity at 10 µM was -43.3%.

Turning to `Cc1ccc(-c2cc(C(=O)NCCCc3csc(N)n3)[nH]n2)s1`, the cytotoxicity at 10 µM came out at 81.7%.

For the compound `COc1ccccc1OC1(C(=O)O)CCN(c2nc(C)cnc2C)CC1`, the cytotoxicity at 10 µM was -13.6%.

`COc1ccc(C(=O)NCC2CCCN(C3CCOCC3)C2)c(O)c1` (stereo unspecified): the cytotoxicity at 10 µM worked out at 5.21%.

For the compound `Cc1ccnc(NCCNC(=O)CCNC(=O)c2ccccc2F)c1`, the cytotoxicity at 10 µM was 1.5%.

Take `CSc1nccc(N2CCC(NCc3ccc4c(c3)OCO4)CC2)n1`: the cytotoxicity at 10 µM is -3.4%.

As for `Cc1ccc(C#N)c(N2CCCC(c3nccn3Cc3cscn3)C2)n1` (stereo unspecified), the cytotoxicity at 10 µM was -1.9%.

As for `c1ccc(-c2nc3c(c(NCCCn4cncn4)n2)CCNCC3)nc1`, the cytotoxicity at 10 µM is -45.6%.

Turning to `O=C(c1ccnc(-n2cnnc2)c1)N1CCCC2(CCNC2)C1` (stereo unspecified), the cytotoxicity at 10 µM is -19.1%.

For the compound `CC(=O)NCC1CCC2(CCN(c3ncc(C(C)=O)c(C)n3)CC2)O1` (stereo unspecified), the cytotoxicity at 10 µM is -0.611%.

`COc1ccc(CN2CCCC2)cc1Oc1cccc(C#N)n1`: the cytotoxicity at 10 µM worked out at 7.01%.

For `CCOc1ccc(C(=O)NC2CC2)cc1C`, the cytotoxicity at 10 µM was found to be 8%.

As to `CC1Oc2ccc(S(=O)(=O)NCCCn3ccnc3)cc2NC1=O` (stereo unspecified), the cytotoxicity at 10 µM amounted to 7.88%.

With `Cc1nc(CCCNC(=O)C2CC(=O)N(C3CC3)C2)sc1C` (stereo unspecified), the cytotoxicity at 10 µM was -12.9%.

`CN1CC[C@H](c2ccccc2)[C@@H]2[C@H]1CCCCN2C(=O)c1cnccn1`: the cytotoxicity at 10 µM is -2.5%.

Regarding `CCOCCCNc1nc(O)cc(C2CC(=O)N(C)C2)n1` (stereo unspecified), the cytotoxicity at 10 µM worked out at 0.873%.

On to `CC(C)Cc1cc(NC(=O)c2n[nH]c3ccccc23)n(C)n1`, for which the cytotoxicity at 10 µM was -15.9%.

For the compound `Cc1cnn(C2CN(CC(=O)NCCCc3ccccc3)C2)c1`, the cytotoxicity at 10 µM was 0.555%.

Turning to `Cc1nc(CN2CCCN(CCOc3ccc(C#N)cc3)CC2)no1`, the cytotoxicity at 10 µM is -5.93%.

Regarding `CC(=O)N(Cc1noc(C2CC2)n1)C1CCN(CC2CCOCC2)C1` (stereo unspecified), the cytotoxicity at 10 µM came to 1.29%.

As for `COCCS(=O)(=O)Nc1ccc(-n2cncn2)c(F)c1`, the cytotoxicity at 10 µM was -12.2%.

`Cc1noc(C)c1CC(=O)N1CCCN(Cc2cscn2)CC1`: the cytotoxicity at 10 µM is 2.45%.

For `Cc1cnn(C2CCCN(C(=O)c3cccc4c3OCO4)C2)c1` (stereo unspecified), the cytotoxicity at 10 µM is -2.23%.

For `CCc1nc(CN2CCOC(CN(CC)c3cccnn3)C2)cs1` (stereo unspecified), the cytotoxicity at 10 µM is 3.09%.

`COCCN1CCC(NCc2ccc(C#N)cc2)C1` (stereo unspecified): the cytotoxicity at 10 µM was -9.34%.

`O=C(c1ccsc1)N1CCCC(c2cc(C(F)(F)F)[nH]n2)C1` (stereo unspecified): the cytotoxicity at 10 µM was -4.22%.

Consider `Cn1cc(CN2CCCN(C(=O)c3cn4ccccc4n3)CC2)cn1`, for which the cytotoxicity at 10 µM was -5.97%.

Turning to `CCN1CCN(c2ccc(CNC(=O)c3ccc(Cl)o3)cn2)CC1`, the cytotoxicity at 10 µM was -0.433%.

As to `CN(C)C(=O)COC[C@]12COC[C@H]1CN(C1CCCC1)C2`, the cytotoxicity at 10 µM was -108%.

In the case of `COCCN1CCC2(CC1)CC(NC(=O)CC1CC1)c1ccccc1O2` (stereo unspecified), the cytotoxicity at 10 µM is -1.83%.

With `N#Cc1ccc(N2CCCC3(CCC(=O)N3CC3CC3)CC2)nc1` (stereo unspecified), the cytotoxicity at 10 µM is -125%.

On to `CN1CC[C@]2(CN(CC3CCOC3)C[C@H]2c2ccccc2)C1=O` (stereo partly specified), for which the cytotoxicity at 10 µM was determined as 0.619%.

On to `CS(=O)(=O)N[C@@H]1CN(C(=O)c2cccnc2)[C@@H]2CCCO[C@@H]21`, for which the cytotoxicity at 10 µM was -81.8%.

Turning to `CS(=O)(=O)N1CCOCC12CCN(Cc1ccc(F)cc1)CC2`, the cytotoxicity at 10 µM is 3.39%.

For `CN(Cc1cn2c(n1)CN(C1CCOCC1)CC2)Cc1ccco1`, the cytotoxicity at 10 µM was -64.3%.

With `Cn1ccc(CN2CCCC23CCN(Cc2cccc(F)c2)CC3)n1`, the cytotoxicity at 10 µM is -103%.

For the compound `COCCN1C[C@@H]2CN(c3cc(OC)ncn3)CCC[C@]2(C(=O)O)C1`, the cytotoxicity at 10 µM amounted to 4.26%.

Consider `O=C1[C@H]2CN(Cc3ccccn3)C[C@H]2CN1c1ccsc1`, for which the cytotoxicity at 10 µM was -73.2%.

For the compound `CN(C)CCN1CCC2(CCN(C(=O)c3ccc(F)cc3)CC2)C1=O`, the cytotoxicity at 10 µM was -0.00146%.

For `Fc1ccc(CN2CCC3(CC2)CCN(c2ncccn2)CC3)cc1`, the cytotoxicity at 10 µM was -73.7%.

Turning to `CCN1CC2(CC1=O)CN(Cc1ccco1)CCN(C(=O)C(C)C)C2` (stereo unspecified), the cytotoxicity at 10 µM is -4.51%.

In the case of `CN(C)S(=O)(=O)N1CC[C@]2(C[C@H](OCc3ccncc3)CO2)C1`, the cytotoxicity at 10 µM is 1.23%.

`O=C(C1CCC2(CCN(c3nncs3)CC2)CO1)N1CCCC1` (stereo unspecified): the cytotoxicity at 10 µM was found to be 9.46%.

For `O=C(c1ccco1)N1CCCC2(CCN(c3nncs3)C2)C1` (stereo unspecified), the cytotoxicity at 10 µM was -97.4%.

Turning to `CCc1cc(CN2C[C@@H]3CC[C@H]2CN(C2Cc4ccccc4C2)C3)on1`, the cytotoxicity at 10 µM is 0.998%.
